Test results from ChEMBL document CHEMBL4152363, “Andrographolide derivative as STAT3 inhibitor that protects acute liver damage in mice” (Bioorg Med Chem, 2018).
The source made the active and inactive calls. The rule behind the calls is not given here.

Key:
[1] = target: T1, Signal transducer and activator of transcription 3 (Homo sapiens, UniProt P40763); assay: Inhibition of IFNgamma-stimulated STAT3 activation in human AD293 cells incubated with IFNgamma for 16 hrs followed by compound addition measured after 24 hrs by luciferase reporter gene assay; assay type: cell-based
T1 sequence (P40763 whole entry): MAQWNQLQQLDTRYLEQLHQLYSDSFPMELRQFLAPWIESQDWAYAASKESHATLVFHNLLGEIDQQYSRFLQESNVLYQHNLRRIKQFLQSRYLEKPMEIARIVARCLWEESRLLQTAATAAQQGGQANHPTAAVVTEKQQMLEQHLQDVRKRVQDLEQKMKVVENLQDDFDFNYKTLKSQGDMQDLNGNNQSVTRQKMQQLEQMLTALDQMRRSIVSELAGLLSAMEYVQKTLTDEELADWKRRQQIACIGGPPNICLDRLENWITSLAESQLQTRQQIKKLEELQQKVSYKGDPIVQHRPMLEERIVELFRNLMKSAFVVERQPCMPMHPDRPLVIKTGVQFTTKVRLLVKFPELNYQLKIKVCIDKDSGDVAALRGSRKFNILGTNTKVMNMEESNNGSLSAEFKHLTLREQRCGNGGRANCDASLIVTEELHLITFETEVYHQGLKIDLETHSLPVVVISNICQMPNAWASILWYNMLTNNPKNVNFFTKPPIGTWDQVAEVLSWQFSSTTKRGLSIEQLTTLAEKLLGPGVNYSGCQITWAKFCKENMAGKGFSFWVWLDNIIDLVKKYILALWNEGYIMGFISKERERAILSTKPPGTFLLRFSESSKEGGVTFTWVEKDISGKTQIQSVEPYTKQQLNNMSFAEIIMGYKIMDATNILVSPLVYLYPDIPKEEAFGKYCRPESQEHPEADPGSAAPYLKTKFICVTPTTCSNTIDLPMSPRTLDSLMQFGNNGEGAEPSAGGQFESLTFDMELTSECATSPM
In short: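 AD-293 or HeLa cells in DMEM/10% FBS stimulated with 20 pg/mL IFN-γ; compound treatment 24 h; luciferase activity measured in cell extracts; EC50 derived.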

AD293 = assay: Cytotoxicity against human AD293 cells; assay type: cell-based; conditions: ad293
In short: (§1)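 AD-293 or HeLa cells grown in high-glucose DMEM with 10% FBS and 1% penicillin-streptomycin; compound exposure 24 h; cytotoxicity reported as CC10.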

HeLa = assay: Cytotoxicity against human HeLa cells; assay type: cell-based; in short: as §1
[2] = target: T2, Signal transducer and activator of transcription 1-alpha/beta (Homo sapiens) (UniProt P42224); assay: Inhibition of IFNgamma-stimulated STAT1 phosphorylation at Tyr701 residues in human AD293 cell lysates incubated with IFNgamma followed by compound addition at 10 uM by Western blot analysis
T2 sequence (whole entry): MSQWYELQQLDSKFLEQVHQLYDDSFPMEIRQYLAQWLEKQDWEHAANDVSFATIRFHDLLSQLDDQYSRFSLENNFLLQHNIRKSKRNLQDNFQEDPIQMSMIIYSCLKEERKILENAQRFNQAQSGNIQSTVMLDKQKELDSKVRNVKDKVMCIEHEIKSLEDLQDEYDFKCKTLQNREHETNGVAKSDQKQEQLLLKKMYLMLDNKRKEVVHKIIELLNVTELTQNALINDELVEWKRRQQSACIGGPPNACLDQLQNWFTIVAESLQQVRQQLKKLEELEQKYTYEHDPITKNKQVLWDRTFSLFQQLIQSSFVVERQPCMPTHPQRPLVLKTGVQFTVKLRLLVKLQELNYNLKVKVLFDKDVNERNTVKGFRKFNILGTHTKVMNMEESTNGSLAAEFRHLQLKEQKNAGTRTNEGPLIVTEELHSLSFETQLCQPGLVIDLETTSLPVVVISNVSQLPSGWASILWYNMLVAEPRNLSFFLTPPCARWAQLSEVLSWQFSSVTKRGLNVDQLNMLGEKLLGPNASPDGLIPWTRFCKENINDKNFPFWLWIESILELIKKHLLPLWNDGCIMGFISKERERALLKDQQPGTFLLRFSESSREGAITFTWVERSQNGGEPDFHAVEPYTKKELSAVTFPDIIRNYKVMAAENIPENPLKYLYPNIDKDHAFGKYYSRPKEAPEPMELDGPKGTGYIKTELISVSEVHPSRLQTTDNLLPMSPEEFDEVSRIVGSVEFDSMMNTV
In short: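 AD-293 cells treated with 1 μg/mL IFN-γ alone or with compounds at 10 μM; phospho- and total STAT1 and STAT3 assessed by western blot; representative of at least three independent experiments.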

[3] = target: T1, Signal transducer and activator of transcription 3; assay: Inhibition of DNA binding activity of STAT3 in human AD293 cells up to 40 uM; assay type: cell-based
In short: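 STAT3 DNA binding measured with TransAM STAT family ELISA kit per manufacturer; competition control with threefold free oligo; mean ± SD of three separate experiments.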

Mus musculus [4] = assay: Hepatoprotective activity against CCL4-induced acute liver damage in Balb/c mouse assessed as decrease in number of necrotic cells at 30 mg/kg, po qd for 7 days measured after 16 hrs post CCL4 challenge by hematoxylin-eosin staining based light microscopy; assay type: functional, organism-based
In short: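 Male BalB/C mice given oral 30 mg/kg daily for 7 days, then sc CCl4 (40% in olive oil, 10 ml/kg); sacrificed 16 h later; livers fixed in 10% formaldehyde, paraffin sections stained with H&E or Masson's trichrome, light microscopy, ≥3 sections per liver; n=5, two experiments.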

Mus musculus [5] = assay: Hepatoprotective activity against CCL4-induced acute liver damage in Balb/c mouse assessed as increase in number of PCNA positive cells at 30 mg/kg, po qd for 7 days measured after 16 hrs post CCL4 challenge by hematoxylin staining based immunohistochemistry method; assay type: functional, organism-based
In short: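 Liver sections from mice dosed orally 30 mg/kg daily 7 days then sc CCl4, killed 16 h after; H2O2 block, goat serum/BSA/gelatin blocking 1 h RT, primary antibody (α-SMA, Ki67, PCNA or STAT3) 4 °C overnight, HRP secondary, DAB, hematoxylin counterstain; >30 fields at 400× quantified; n=5.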

Mus musculus [6] = assay: Reduction in MMP10 mRNA expression level in CCL4-induced acute liver damage in Balb/c mouse at 30 mg/kg, po qd for 7 days measured after 16 hrs post CCL4 challenge by qRT-PCR method; assay type: functional, organism-based
In short: (§2)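 Mice given 30 mg/kg orally once daily 7 days before sc CCl4 (40% in olive oil, 10 ml/kg); livers harvested 16 h later, PBS-washed, stored at −70 °C for RNA extraction and transcript quantification; n=5, two independent experiments.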

Mus musculus [7] = assay: Reduction in MMP13 mRNA expression level in CCL4-induced acute liver damage in Balb/c mouse at 30 mg/kg, po qd for 7 days measured after 16 hrs post CCL4 challenge by qRT-PCR method; assay type: functional, organism-based; in short: as §2
Mus musculus [8] = assay: Reduction in serum ALT level in CCL4-induced acute liver damage in Balb/c mouse at 30 mg/kg, po qd for 7 days measured after 16 hrs post CCL4 challenge […]; assay type: functional, organism-based
Mus musculus [9] = assay: Reduction in serum AST level in CCL4-induced acute liver damage in Balb/c mouse at 30 mg/kg, po qd for 7 days measured after 16 hrs post CCL4 challenge […]; assay type: functional, organism-based
Mus musculus [10] = assay: Antiinflammatory activity in CCL4-induced acute liver damage Balb/c mouse model assessed as decrease in serum IL-6 levels at 30 mg/kg, po qd for 7 days measured after 16 hrs post CCL4 challenge; assay type: functional, organism-based
In short: (§3)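 BalB/C males dosed orally 30 mg/kg daily for 7 days, then sc CCl4 (40% in olive oil, 10 ml/kg); serum collected 16 h post-CCl4 after CO2 anaesthesia, stored at −70 °C until IL-6, MCP-1 or TGF-β analysis; n=5.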

Mus musculus [11] = assay: Antiinflammatory activity in CCL4-induced acute liver damage Balb/c mouse model assessed as decrease in serum MCP-1 levels at 30 mg/kg, po qd for 7 days measured after 16 hrs post CCL4 challenge; assay type: functional, organism-based; in short: as §3
[12] = target: T1, Signal transducer and activator of transcription 3; assay: Inhibition of STAT3 in human AD293 cells assessed as decrease in TGFbeta-stimulated SMAD2/3 activation up to 10 uM incubated for 16 hrs by luciferase reporter gene assay relative to control; assay type: cell-based
In short: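 AD-293 cells carrying SMAD2/3 promoter in pGL4.20 luciferase vector, stimulated with TGF-β 100 ng/ml for 16 h with compound up to 10 µM; luciferase activity measured in cell extracts.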

SMILES: CC(C)(C)[Si](C)(C)O[C@@H]1COC(=O)/C1=C/C[C@@H]1[C@]2(CC[C@H]3[C@@]1(C)CCC(=O)[C@@]3(C)CO)CO2
- EC50 [1]: 5.99 µM
- CC10 (AD293): > 10 µM
- CC10 (HeLa): > 10 µM
- inhibition [2]: inactive
- inhibition [3]: inactive
- Activity (Mus musculus [4]): Active
- Activity (Mus musculus [5]): Active
- Activity (Mus musculus [6]): Active
- Activity (Mus musculus [7]): Active
- Activity (Mus musculus [8]): inactive
- Activity (Mus musculus [9]): inactive
- Activity (Mus musculus [10]): Active
- Activity (Mus musculus [11]): Active
- inhibition [12]: < 50%
